# Test results from ChEMBL document CHEMBL3600357 (J Med Chem, 2015).
# Assays:
# [1] = AUC (0 to 24 hrs) in human SJSA1 cells xenografted rat assessed as mouse survival at 10 mg/kg, po qd; format: ADME, organism-based, SJSA-1; parameters: time < 24 hr, dose 10 mg/kg, route oral; settings: in vivo
# Method in brief: (§1)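 Rats bearing MDM2-amplified human SJSA-1 tumors, dosed orally either daily or 3qw (Monday, Wednesday, Friday). Plasma exposure reported as AUC0-24, plus AUC0-48 for the 3qw schedule.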
# [2] = Protein binding in cynomolgus monkey plasma by equilibrium dialysis method; format: ADME, cell-free, Macaca fascicularis; settings: read-out: PPB
# [3] = Terminal half life in cynomolgus monkey at 0.1 mg/kg, iv; format: ADME, organism-based, Macaca fascicularis; settings: in vivo, read-out: beta t1/2 (converted)
# Rattus norvegicus [4] = assay: Toxicity in human SJSA1 cells xenografted rat assessed as mouse survival at 70 mg/kg, po dosed 3 times per week; format: organism-based, SJSA-1; settings: in vivo
# Method in brief: (§2)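 Tolerability was monitored in SJSA-1 tumour-bearing rats during the daily and 3qw (Monday, Wednesday, Friday) treatment schedules. Histopathology was done on all 3qw doses and on the 30 mg/kg daily group.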
# [5] = target: Baculoviral IAP repeat-containing protein 2 (Homo sapiens, UniProt Q13490); assay: Inhibition of cIAP (unknown origin) assessed as inhibition of cIAP-BIR3 interaction by TR-FRET assay
# [6] = Octanol water partition coefficient, logP of the compound; format: physicochemical
# Rattus norvegicus [7] = species: Rattus norvegicus; assay: Toxicity in rat testes assessed as effect on proliferative cells; format: organism-based, Testis; settings: in vivo
# Cynomolgus monkey = assay: Oral bioavailability in cynomolgus monkey at 0.3 mg/kg; format: ADME, organism-based, Macaca fascicularis; settings: in vivo
# [8] = Volume of distribution at steady state in beagle dog at 0.1 mg/kg, iv; format: ADME, organism-based, Canis lupus familiaris; settings: in vivo, read-out: Vdss
# [9] = Inhibition of Ras (unknown origin) assessed as inhibition of Ras-Raf interaction by TR-FRET assay; parameters: species or system Homo sapiens
# [10] = Terminal half life in OF1 mouse at 1 mg/kg, iv; format: ADME, organism-based; settings: in vivo, read-out: beta t1/2 (converted)
# Rattus norvegicus [11] = assay: Toxicity in human SJSA1 cells xenografted rat assessed as change in body weight at 30 mg/kg, po dosed three times per week (reference value: 1.9 to 6.8%); format: organism-based, SJSA-1; settings: in vivo
# Rattus norvegicus [12] = assay: Toxicity in human SJSA1 cells xenografted rat assessed as change in body weight at 70 mg/kg, po dosed three times per week (reference value: 1.9 to 6.8%); format: organism-based, SJSA-1; settings: in vivo
# [13] = Protein binding in beagle dog plasma by equilibrium dialysis method; format: ADME, cell-free, Canis lupus familiaris; settings: read-out: PPB
# Rattus norvegicus [14] = assay: Toxicity in human SJSA1 cells xenografted rat assessed as change in body weight at 5 mg/kg, po qd (reference value: 1.9 to 6.8%); format: organism-based, SJSA-1; settings: in vivo
# Rattus norvegicus [15] = assay: Toxicity in human SJSA1 cells xenografted rat assessed as mouse survival at 30 mg/kg, po qd; format: organism-based, SJSA-1; settings: in vivo; method in brief: as §2
# [16] = Terminal half life in beagle dog at 0.1 mg/kg, iv; format: ADME, organism-based, Canis lupus familiaris; settings: in vivo, read-out: beta t1/2 (converted)
# [17] = target: Apoptosis regulator Bcl-2 (Homo sapiens, UniProt P10415); assay: Inhibition of Bcl2 (unknown origin) assessed as inhibition of Bcl2-Bak interaction by TR-FRET assay
# [18] = AUC (0 to 24 hrs) in human SJSA1 cells xenografted rat assessed as mouse survival at 5 mg/kg, po qd; format: ADME, organism-based, SJSA-1; parameters: time < 24 hr, dose 5 mg/kg, route oral; settings: in vivo; method in brief: as §1
# [19] = target: Induced myeloid leukemia cell differentiation protein Mcl-1 (Homo sapiens, UniProt Q07820); assay: Inhibition of Mcl1 (unknown origin) assessed as inhibition of Mcl1-Bak interaction by TR-FRET assay
# Rattus norvegicus [20] = species: Rattus norvegicus; assay: Toxicity in rat assessed as induction of structural changes in testes tubular epithelium; format: organism-based, Testis; settings: in vivo
# [21] = AUC (0 to 24 hrs) in human SJSA1 cells xenografted rat assessed as mouse survival at 70 mg/kg, po dosed 3 times per week; format: ADME, organism-based, SJSA-1; parameters: time < 24 hr, dose 70 mg/kg, route oral; settings: in vivo; method in brief: as §1
# Rattus norvegicus [22] = species: Rattus norvegicus; assay: Toxicity in rat assessed as changes in testes parameters; format: organism-based, Testis; settings: in vivo
# [23] = Volume of distribution at steady state in cynomolgus monkey at 0.1 mg/kg, iv; format: ADME, organism-based, Macaca fascicularis; settings: in vivo, read-out: Vdss
# Rattus norvegicus [24] = assay: Oral bioavailability in Sprague-Dawley rat at 3 mg/kg; format: ADME, organism-based; settings: in vivo
# Method in brief: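 Sprague-Dawley rats. IV dose given as a solution in NMP:PEG200 (10:90); 3 mg/kg PO given as a suspension in CMC:water:Tween (0.5:99:0.5). AUC and Cmax dose-normalized to 1 mg/kg. Mean ± SD from four rats.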
# Canis familiaris = assay: AUC in beagle dog at 0.3 mg/kg, po; format: ADME, organism-based, Canis lupus familiaris; settings: in vivo
# Rattus norvegicus [25] = assay: Toxicity in human SJSA1 cells xenografted dosed rat assessed as induction of histopathological changes dosed orally on daily basis under q24h regime; format: organism-based, SJSA-1; settings: in vivo, po
# Method in brief: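 Rats bearing MDM2-amplified SJSA-1 human tumours, treated daily. Tolerability was monitored during treatment. Histopathology for compound-related findings was performed at the 30 mg/kg daily dose.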
# Rattus norvegicus [26] = assay: Toxicity in human SJSA1 cells xenografted rat assessed as mouse survival at 5 mg/kg, po qd; format: organism-based, SJSA-1; settings: in vivo; method in brief: as §2
# Rattus norvegicus [27] = assay: Toxicity in human SJSA1 cells xenografted rat assessed as change in body weight at 10 mg/kg, po qd (reference value: 1.9 to 6.8%); format: organism-based, SJSA-1; settings: in vivo
# [28] = Tmax in cynomolgus monkey at 0.3 mg/kg, po; format: ADME, organism-based, Macaca fascicularis; settings: in vivo
# Mus musculus = assay: AUC in OF1 mouse at 3 mg/kg, po; format: ADME, organism-based; settings: in vivo
# [29] = target: E3 ubiquitin-protein ligase Mdm2 (Canis lupus familiaris, UniProt P56950); assay: Inhibition of dog MDM2 by TR-FRET assay
# Chain of E3 ubiquitin-protein ligase Mdm2 (P56950 whole entry): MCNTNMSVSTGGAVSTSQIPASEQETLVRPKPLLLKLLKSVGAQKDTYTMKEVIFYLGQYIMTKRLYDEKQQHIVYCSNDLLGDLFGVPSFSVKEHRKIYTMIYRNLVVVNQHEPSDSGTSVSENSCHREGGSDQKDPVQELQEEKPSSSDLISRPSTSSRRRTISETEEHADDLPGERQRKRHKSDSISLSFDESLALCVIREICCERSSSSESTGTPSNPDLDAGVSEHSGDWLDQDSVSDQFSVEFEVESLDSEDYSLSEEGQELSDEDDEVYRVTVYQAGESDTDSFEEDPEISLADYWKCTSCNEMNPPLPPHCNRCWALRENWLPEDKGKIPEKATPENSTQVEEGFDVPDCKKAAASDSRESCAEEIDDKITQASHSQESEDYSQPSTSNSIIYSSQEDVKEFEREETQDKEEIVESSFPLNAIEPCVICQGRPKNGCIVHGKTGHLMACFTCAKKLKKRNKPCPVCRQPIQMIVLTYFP
# Chain of Induced myeloid leukemia cell differentiation protein Mcl-1 (Q07820 whole entry): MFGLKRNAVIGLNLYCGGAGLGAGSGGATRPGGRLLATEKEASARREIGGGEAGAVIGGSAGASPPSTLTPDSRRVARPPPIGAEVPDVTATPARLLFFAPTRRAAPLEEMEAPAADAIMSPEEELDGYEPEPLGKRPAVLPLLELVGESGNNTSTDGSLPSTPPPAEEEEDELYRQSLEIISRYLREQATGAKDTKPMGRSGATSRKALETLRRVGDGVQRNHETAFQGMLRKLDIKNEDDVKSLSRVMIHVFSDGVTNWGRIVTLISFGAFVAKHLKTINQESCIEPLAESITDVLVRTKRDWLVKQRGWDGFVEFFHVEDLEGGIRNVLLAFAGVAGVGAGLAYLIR
# Chain of Baculoviral IAP repeat-containing protein 2 (Q13490 whole entry): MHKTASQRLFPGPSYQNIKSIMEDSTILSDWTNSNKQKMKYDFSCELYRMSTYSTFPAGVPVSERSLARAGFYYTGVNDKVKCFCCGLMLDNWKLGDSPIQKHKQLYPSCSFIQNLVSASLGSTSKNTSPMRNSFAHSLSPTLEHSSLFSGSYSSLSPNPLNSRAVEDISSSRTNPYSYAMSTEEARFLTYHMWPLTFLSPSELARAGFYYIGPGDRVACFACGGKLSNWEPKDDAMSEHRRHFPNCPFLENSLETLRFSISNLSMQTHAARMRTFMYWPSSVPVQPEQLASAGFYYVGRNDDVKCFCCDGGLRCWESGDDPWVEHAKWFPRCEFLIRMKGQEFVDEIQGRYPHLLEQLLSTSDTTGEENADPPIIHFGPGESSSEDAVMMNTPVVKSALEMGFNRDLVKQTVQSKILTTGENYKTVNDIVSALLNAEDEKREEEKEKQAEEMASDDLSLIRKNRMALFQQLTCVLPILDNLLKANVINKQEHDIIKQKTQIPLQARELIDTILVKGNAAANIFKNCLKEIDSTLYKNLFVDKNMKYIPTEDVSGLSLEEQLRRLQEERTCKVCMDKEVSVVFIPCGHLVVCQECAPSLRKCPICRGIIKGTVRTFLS
# Chain of Apoptosis regulator Bcl-2 (P10415 whole entry): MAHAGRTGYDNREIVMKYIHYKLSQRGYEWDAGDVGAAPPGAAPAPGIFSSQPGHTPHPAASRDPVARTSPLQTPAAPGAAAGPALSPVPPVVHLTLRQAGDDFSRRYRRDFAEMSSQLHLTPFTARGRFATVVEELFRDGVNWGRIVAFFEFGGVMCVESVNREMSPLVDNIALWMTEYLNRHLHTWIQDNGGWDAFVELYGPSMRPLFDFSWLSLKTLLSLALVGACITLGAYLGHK
compound,measurement,setting,value
COc1cc2c(cc1OC(C)C)[C@H](c1ccc(Cl)cc1)N(c1ccc(N(C)C[C@H]3CC[C@H](N4CCN(C)C(=O)C4)CC3)cc1)C(=O)C2 [CGM-097],AUC at 24 h,[1],61 µM·h
same,fraction unbound,[2],< 0.01
same,half-life,[3],8.3 h
same,Activity,Rattus norvegicus [4],Non-toxic
same,IC50,[5],> 50 µM
same,logP,[6],5.8
same,Activity,Rattus norvegicus [7],Non-toxic
same,F,Cynomolgus monkey,57%
same,Vd,[8],4.2 L/kg
same,IC50,[9],4.5 µM
same,half-life,[10],6.4 h
same,Activity,Rattus norvegicus [11],4.5%
same,Activity,Rattus norvegicus [12],7%
same,fraction unbound,[13],< 0.01
same,Activity,Rattus norvegicus [14],2.8%
same,Activity,Rattus norvegicus [15],Non-toxic
same,half-life,[16],19.8 h
same,IC50,[17],> 50 µM
same,AUC at 24 h,[18],34 µM·h
same,IC50,[19],> 50 µM
same,Activity,Rattus norvegicus [20],Toxic
same,AUC at 24 h,[21],616 µM·h
same,Activity,Rattus norvegicus [22],Toxic
same,Vd,[23],2 L/kg
same,F,Rattus norvegicus [24],81%
same,AUC,Canis familiaris,5.993 µM·h
same,Activity,Rattus norvegicus [25],Non-toxic
same,Activity,Rattus norvegicus [26],Non-toxic
same,Activity,Rattus norvegicus [27],1.8%
same,Tmax,[28],1.3 h
same,AUC,Mus musculus,3.337 µM·h
same,Ki,[29],0.0205 µM
